Test results reported in ChEMBL document CHEMBL1144110, “Triterpene saponins and lignans from the roots of Pulsatilla chinensis and their cytotoxic activity against HL-60 cells” (J Nat Prod, 1999).
Values after ≈ are worked out from the molar mass of the structure shown.

System: HL-60
Experiment: Cytotoxicity against human HL-60 cells after 72 hrs by MTT assay
Assay type: functional, cell-based
Conditions: HL-60, 72 h
How it was run: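 HL-60 human promyelocytic leukemia cells grown in RPMI 1640 with 10% FBS, L-glutamine and penicillin/streptomycin. Seeded at 3 × 10^4 cells/mL and preincubated 24 h at 37 °C in 5% CO2. Samples added in EtOH–H2O (1:1) at final 0.0001–50 µg/mL, with vehicle controls, for 72 h. MTT then 4 h, formazan dissolved in DMSO, read at 550 nm. IC50 taken from dose-response curves of samples giving >50% inhibition at 10 µg/mL.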

Question: `C[C@@H]1O[C@@H](O[C@H]2[C@H](O[C@H]3CC[C@]4(C)[C@H]5CC=C6[C@@H]7CC(C)(C)CC[C@]7(C(=O)O)CC[C@@]6(C)[C@]5(C)CC[C@H]4C3(C)C)OC[C@H](O)[C@@H]2O)[C@H](O)[C@H](O[C@@H]2O[C@H](CO)[C@@H](O[C@@H]3O[C@H](CO)[C@@H](O)[C@H](O)[C@H]3O)[C@H](O)[C@H]2O)[C@H]1O` was tested. Which IC50 did it give?
Answer: The IC50 was 2.6 µg/mL (≈ 2.45 µM).

Question: `CC1(C)CC[C@]2(C(=O)O)CC[C@]3(C)C(=CC[C@@H]4[C@@]5(C)CC[C@H](O[C@@H]6OC[C@H](O[C@@H]7O[C@H](CO)[C@@H](O)[C@H](O)[C@H]7O)[C@H](O)[C@H]6O)[C@@](C)(CO)[C@@H]5CC[C@]43C)[C@@H]2C1` was tested. Which IC50 did it give?
Answer: The IC50 was > 10 µg/mL.

Question: Which IC50 does the source give for `C[C@@H]1O[C@@H](O[C@H]2[C@H](O[C@H]3CC[C@]4(C)[C@H]5CC=C6[C@@H]7CC(C)(C)CC[C@]7(C(=O)O)CC[C@@]6(C)[C@]5(C)CC[C@H]4C3(C)C)OC[C@H](O)[C@@H]2O)[C@H](O)[C@H](O[C@@H]2O[C@H](CO)[C@@H](O)[C@H](O)[C@H]2O)[C@H]1O` here?
Answer: The IC50 was 3.6 µg/mL (≈ 4.01 µM).

Question: How did the IC50 turn out when `C[C@@H]1O[C@@H](O[C@H]2[C@H](O[C@H]3CC[C@@]4(C)[C@@H](CC[C@]5(C)[C@@H]4CC=C4[C@@H]6CC(C)(C)CC[C@]6(C(=O)O)CC[C@]45C)[C@]3(C)CO)OC[C@H](O)[C@@H]2O)[C@H](O)[C@H](O[C@@H]2O[C@H](CO)[C@@H](O)[C@H](O)[C@H]2O)[C@H]1O` was run?
Answer: Its IC50 is 7.8 µg/mL (≈ 8.54 µM).

Question: For `C[C@@H]1O[C@@H](O[C@H]2[C@H](O[C@H]3CC[C@]4(C)[C@H]5CC=C6[C@@H]7CC(C)(C)CC[C@]7(C(=O)O)CC[C@@]6(C)[C@]5(C)CC[C@H]4C3(C)C)OC[C@H](O)[C@@H]2O)[C@H](O)[C@H](O)[C@H]1O`, which IC50 is on record?
Answer: The IC50 was 4.4 µg/mL (≈ 5.99 µM).

Question: Which IC50 does the source give for `COC(=O)[C@]12CCC(C)(C)C[C@H]1C1=CC[C@@H]3[C@@]4(C)CC[C@H](O[C@@H]5OC[C@H](O)[C@H](O)[C@H]5O[C@@H]5O[C@@H](C)[C@H](O)[C@@H](O[C@@H]6O[C@H](CO)[C@@H](O[C@@H]7O[C@H](CO)[C@@H](O)[C@H](O)[C@H]7O)[C@H](O)[C@H]6O)[C@H]5O)C(C)(C)[C@@H]4CC[C@@]3(C)[C@]1(C)CC2` here?
Answer: The IC50 was 7.8 µg/mL (≈ 7.27 µM).

Question: Which IC50 does the source give for `COC(=O)[C@]12CCC(C)(C)C[C@H]1C1=CC[C@@H]3[C@@]4(C)CC[C@H](O[C@@H]5OC[C@H](O)[C@H](O)[C@H]5O[C@@H]5O[C@@H](C)[C@H](O)[C@@H](O[C@@H]6O[C@H](CO)[C@@H](O)[C@H](O)[C@H]6O)[C@H]5O)[C@@](C)(CO)[C@@H]4CC[C@@]3(C)[C@]1(C)CC2` here?
Answer: The IC50 was 8 µg/mL (≈ 8.63 µM).

Question: With `C[C@@H]1O[C@@H](O[C@H]2[C@H](O[C@H]3CC[C@]4(C)[C@H]5CC=C6[C@@H]7CC(C)(C)CC[C@]7(C(=O)O)CC[C@@]6(C)[C@]5(C)CC[C@H]4C3(C)C)OC[C@H](O[C@@H]3O[C@H](CO)[C@@H](O)[C@H](O)[C@H]3O)[C@@H]2O)[C@H](O)[C@H](O[C@@H]2O[C@H](CO)[C@@H](O[C@@H]3O[C@H](CO)[C@@H](O)[C@H](O)[C@H]3O)[C@H](O)[C@H]2O)[C@H]1O` as the molecule, how does the IC50 read?
Answer: Its IC50 is 2.7 µg/mL (≈ 2.21 µM).

Question: With `COc1cc([C@@H]2OC[C@@H]3[C@H]2CO[C@H]3c2ccc(O)c(OC)c2)ccc1O` [(+)-PINORESINOL] as the molecule, how does the IC50 read?
Answer: Its IC50 is > 10 µg/mL.

Question: How did the IC50 turn out when `C[C@@H]1O[C@@H](O[C@H]2[C@H](O[C@H]3CC[C@@]4(C)[C@@H](CC[C@]5(C)[C@@H]4CC=C4[C@@H]6CC(C)(C)CC[C@]6(C(=O)O)CC[C@]45C)[C@]3(C)CO)OC[C@H](O)[C@@H]2O)[C@H](O)[C@H](O)[C@H]1O` [ALPHA-HEDERIN] was run?
Answer: Its IC50 is 7.1 µg/mL (≈ 9.45 µM).

Question: `COc1cc([C@@H]2c3cc4c(c(O)c3C[C@H]3COC(=O)[C@@H]32)OCO4)cc(OC)c1OC` [BETA-PELTATIN A] was tested. Which IC50 did it give?
Answer: The IC50 was 0.0052 µg/mL (≈ 0.0125 µM).

Question: Which IC50 does the source give for `COc1cc([C@@H]2c3cc4c(cc3[C@@H](O[C@@H]3O[C@@H]5CO[C@@H](C)O[C@H]5[C@H](O)[C@H]3O)[C@H]3COC(=O)[C@H]23)OCO4)cc(OC)c1O` [ETOPOSIDE] here?
Answer: Its IC50 is 0.3 µg/mL (≈ 0.51 µM).

Question: For `C[C@@H]1O[C@@H](O[C@H]2[C@H](O[C@H]3CC[C@]4(C)[C@H]5CC=C6[C@@H]7CC(C)(C)CC[C@]7(C(=O)O)CC[C@@]6(C)[C@]5(C)CC[C@H]4C3(C)C)OC[C@H](O[C@@H]3O[C@H](CO)[C@@H](O)[C@H](O)[C@H]3O)[C@@H]2O)[C@H](O)[C@H](O)[C@H]1O` [HEDERACOLCHISIDE A1], which IC50 is on record?
Answer: Its IC50 is 2.3 µg/mL (≈ 2.56 µM).

Question: How did the IC50 turn out when `C[C@@H]1O[C@@H](O[C@H]2[C@H](O[C@H]3CC[C@@]4(C)[C@@H](CC[C@]5(C)[C@@H]4CC=C4[C@@H]6CC(C)(C)CC[C@]6(C(=O)O)CC[C@]45C)[C@]3(C)CO)OC[C@H](O[C@@H]3O[C@H](CO)[C@@H](O)[C@H](O)[C@H]3O)[C@@H]2O)[C@H](O)[C@H](O)[C@H]1O` [HEDERACOLCHISIDE A] was run?
Answer: The IC50 was 3.8 µg/mL (≈ 4.16 µM).

Question: With `CC1(C)CC[C@]2(C(=O)O)CC[C@]3(C)C(=CC[C@@H]4[C@@]5(C)CC[C@H](O)C(C)(C)[C@@H]5CC[C@]43C)[C@@H]2C1` [OLEANOLIC_ACID] as the molecule, how does the IC50 read?
Answer: Its IC50 is > 50 µg/mL.
